This is an account of results in ChEMBL document CHEMBL4402598, “Design and Synthesis of Bitopic 2-Phenylcyclopropylmethylamine (PCPMA) Derivatives as Selective Dopamine D3 Receptor Ligands” (J Med Chem, 2020).

What is called Ki is the equilibrium dissociation constant of an inhibitor or competing ligand from its target. For orientation: IC50 means the concentration needed to halve the response being measured.

Series [1] has as its target T1, 5-hydroxytryptamine receptor 2C (Homo sapiens, UniProt P28335).
T1 sequence (P28335 whole entry): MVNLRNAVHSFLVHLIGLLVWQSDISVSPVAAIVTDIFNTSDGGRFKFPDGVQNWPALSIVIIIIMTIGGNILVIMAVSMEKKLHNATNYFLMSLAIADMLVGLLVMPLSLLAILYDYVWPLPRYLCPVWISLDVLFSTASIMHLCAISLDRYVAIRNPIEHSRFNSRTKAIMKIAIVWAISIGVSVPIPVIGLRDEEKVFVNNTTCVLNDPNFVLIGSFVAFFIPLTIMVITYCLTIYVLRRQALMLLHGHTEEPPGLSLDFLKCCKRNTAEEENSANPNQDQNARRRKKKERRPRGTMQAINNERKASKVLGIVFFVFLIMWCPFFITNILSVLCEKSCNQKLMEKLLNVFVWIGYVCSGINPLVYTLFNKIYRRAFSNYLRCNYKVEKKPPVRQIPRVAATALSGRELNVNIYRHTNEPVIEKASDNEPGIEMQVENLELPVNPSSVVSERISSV
Briefly: Displacement of [3H]-Mesulergine from recombinant human 5HT2C receptor expressed in HEKT cell membranes measured after 90 mins by microbeta scintillation counting method. On the technique in general: Displacement assays read how much labelled ligand stays bound in the presence of the test substance.

The target in series [2] is T2, D(4) dopamine receptor (Homo sapiens, UniProt P21917).
T2 sequence (P21917 whole entry): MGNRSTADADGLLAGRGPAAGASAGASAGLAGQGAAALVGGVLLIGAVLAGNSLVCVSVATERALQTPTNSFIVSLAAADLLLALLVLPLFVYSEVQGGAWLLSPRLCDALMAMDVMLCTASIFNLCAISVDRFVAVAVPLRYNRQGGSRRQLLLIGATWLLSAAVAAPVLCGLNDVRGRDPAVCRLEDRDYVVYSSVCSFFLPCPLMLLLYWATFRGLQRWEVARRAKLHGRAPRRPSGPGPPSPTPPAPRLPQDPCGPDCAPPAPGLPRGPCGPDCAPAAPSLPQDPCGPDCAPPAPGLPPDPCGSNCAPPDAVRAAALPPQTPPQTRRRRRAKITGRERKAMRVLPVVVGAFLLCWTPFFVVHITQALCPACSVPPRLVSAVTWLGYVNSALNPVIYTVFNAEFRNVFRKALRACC
In words: Displacement of [3H]-N-methylspiperone from recombinant human D4 receptor stably expressed in HEK cell membranes measured after 90 mins by microbeta scintillation counting method.

Series [3] addresses 5-hydroxytryptamine receptor 2B (Homo sapiens, UniProt P41595). In words: Agonist activity at 5HT2B receptor (unknown origin) expressed in HEK293 cells co-expressing Gq assessed as induction of calcium mobilization measured at 1 sec interval for 60 secs by Fluo-4 calcium dye based FLIPR assay. Format: cell-based. The following applies: hek293, 1 min. Background: Calcium flux is commonly read through the fluorescence of an indicator in the cells.

In series [4] the target is D(1B) dopamine receptor (Homo sapiens, UniProt P21918). Briefly: Displacement of [3H]-SCH23390 from recombinant human D5 receptor transiently expressed in HEKT cell membranes measured after 90 mins by microbeta scintillation counting method.
Chain of D(1B) dopamine receptor (P21918 whole entry): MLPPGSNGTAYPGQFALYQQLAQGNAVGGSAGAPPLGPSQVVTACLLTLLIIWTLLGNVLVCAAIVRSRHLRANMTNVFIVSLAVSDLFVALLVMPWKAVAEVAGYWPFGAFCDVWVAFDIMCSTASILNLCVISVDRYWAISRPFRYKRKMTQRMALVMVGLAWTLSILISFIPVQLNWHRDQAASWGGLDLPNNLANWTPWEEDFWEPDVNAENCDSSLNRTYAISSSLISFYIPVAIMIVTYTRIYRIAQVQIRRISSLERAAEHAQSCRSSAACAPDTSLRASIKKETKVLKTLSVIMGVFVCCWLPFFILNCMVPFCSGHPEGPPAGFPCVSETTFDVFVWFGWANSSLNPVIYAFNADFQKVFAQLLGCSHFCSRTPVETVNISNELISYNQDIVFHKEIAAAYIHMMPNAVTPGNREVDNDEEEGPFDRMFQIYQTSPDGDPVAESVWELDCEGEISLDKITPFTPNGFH
Series [5] concerns the target T1, 5-hydroxytryptamine receptor 2C. Briefly: Antagonist activity at human 5HT2C receptor stably expressed in HEK293 cells co-expressing Gq assessed as inhibition of 5-HT-induced calcium mobilization preincubated for 15 mins followed by 5-HT addition and measured at 1 sec interval for 60 secs by Fluo-4 calcium dye based FLIPR assay. Format: functional, cell-based. A digest of the protocol:
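5-HT2C stably transfected HEK293 cells, loaded with Fluo-4 Direct (HBSS, 20 mM HEPES pH 7.4, 2.5 mM probenecid; 50 min 37 °C, 10 min room temperature). Test compound added, then 5-HT (final 1 nM) 15 min later.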

The target in series [6] is D(2) dopamine receptor (Homo sapiens, UniProt P14416). In words: Displacement of [3H]-N-methylspiperone from recombinant human D2 receptor stably expressed in fibroblast cell membranes measured after 90 mins by microbeta scintillation counting method.
Chain of D(2) dopamine receptor (P14416 whole entry): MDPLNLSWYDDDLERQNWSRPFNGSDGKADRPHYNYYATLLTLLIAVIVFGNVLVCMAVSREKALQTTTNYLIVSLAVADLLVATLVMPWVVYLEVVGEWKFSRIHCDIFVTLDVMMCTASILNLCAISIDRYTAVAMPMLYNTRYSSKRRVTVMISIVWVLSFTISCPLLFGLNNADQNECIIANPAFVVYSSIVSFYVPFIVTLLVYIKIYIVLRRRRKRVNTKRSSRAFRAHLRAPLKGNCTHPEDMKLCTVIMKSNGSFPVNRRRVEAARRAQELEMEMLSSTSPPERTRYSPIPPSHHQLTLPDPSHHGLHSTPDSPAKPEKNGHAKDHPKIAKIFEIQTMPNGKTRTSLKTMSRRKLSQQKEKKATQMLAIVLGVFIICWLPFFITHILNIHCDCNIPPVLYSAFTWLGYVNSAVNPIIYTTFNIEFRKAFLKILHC
The target of series [7] is D(1A) dopamine receptor (Homo sapiens, UniProt P21728). Briefly: Displacement of [3H]-SCH23390 from recombinant human D1 receptor transiently expressed in HEKT cell membranes measured after 90 mins by microbeta scintillation counting method.
Chain of D(1A) dopamine receptor (P21728 whole entry): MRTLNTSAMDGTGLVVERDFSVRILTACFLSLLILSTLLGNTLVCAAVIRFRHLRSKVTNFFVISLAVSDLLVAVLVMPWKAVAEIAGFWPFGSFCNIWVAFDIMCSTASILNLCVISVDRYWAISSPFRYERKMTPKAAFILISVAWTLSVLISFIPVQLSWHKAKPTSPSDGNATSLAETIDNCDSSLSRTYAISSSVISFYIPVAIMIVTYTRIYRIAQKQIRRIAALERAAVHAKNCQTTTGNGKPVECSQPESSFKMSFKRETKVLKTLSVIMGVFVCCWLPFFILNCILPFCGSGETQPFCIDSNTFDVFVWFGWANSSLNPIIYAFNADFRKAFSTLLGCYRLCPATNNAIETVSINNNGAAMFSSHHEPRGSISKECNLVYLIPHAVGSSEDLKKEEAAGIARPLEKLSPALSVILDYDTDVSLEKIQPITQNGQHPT
The target in series [8] is 5-hydroxytryptamine receptor 2A (Homo sapiens, UniProt P28223). In words: Agonist activity at 5HT2A receptor (unknown origin) expressed in HEK293 cells co-expressing Gq assessed as induction of calcium mobilization measured at 1 sec interval for 60 secs by Fluo-4 calcium dye based FLIPR assay. Format: cell-based. Conditions: hek293, 1 min; call rule not given here.
Chain of 5-hydroxytryptamine receptor 2A (P28223 whole entry): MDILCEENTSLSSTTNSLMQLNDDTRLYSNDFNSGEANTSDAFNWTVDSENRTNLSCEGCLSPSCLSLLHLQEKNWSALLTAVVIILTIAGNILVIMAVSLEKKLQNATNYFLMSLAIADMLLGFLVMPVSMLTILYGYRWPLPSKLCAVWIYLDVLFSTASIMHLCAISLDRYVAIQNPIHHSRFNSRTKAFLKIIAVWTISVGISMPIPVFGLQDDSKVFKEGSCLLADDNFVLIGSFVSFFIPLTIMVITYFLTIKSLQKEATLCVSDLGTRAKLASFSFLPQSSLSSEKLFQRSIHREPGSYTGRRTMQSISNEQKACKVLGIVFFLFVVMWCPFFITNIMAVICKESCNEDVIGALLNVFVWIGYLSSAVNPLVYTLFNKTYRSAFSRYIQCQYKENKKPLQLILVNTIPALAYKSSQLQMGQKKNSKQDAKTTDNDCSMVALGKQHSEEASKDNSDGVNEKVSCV
Series [9] concerns the target D(3) dopamine receptor (Homo sapiens, UniProt P35462). In words: Displacement of [3H]-N-methylspiperone from recombinant human D3 receptor (unknown origin) measured after 90 mins by microbeta scintillation counting method.

Structures are written as SMILES.

Chain of D(3) dopamine receptor (P35462 whole entry): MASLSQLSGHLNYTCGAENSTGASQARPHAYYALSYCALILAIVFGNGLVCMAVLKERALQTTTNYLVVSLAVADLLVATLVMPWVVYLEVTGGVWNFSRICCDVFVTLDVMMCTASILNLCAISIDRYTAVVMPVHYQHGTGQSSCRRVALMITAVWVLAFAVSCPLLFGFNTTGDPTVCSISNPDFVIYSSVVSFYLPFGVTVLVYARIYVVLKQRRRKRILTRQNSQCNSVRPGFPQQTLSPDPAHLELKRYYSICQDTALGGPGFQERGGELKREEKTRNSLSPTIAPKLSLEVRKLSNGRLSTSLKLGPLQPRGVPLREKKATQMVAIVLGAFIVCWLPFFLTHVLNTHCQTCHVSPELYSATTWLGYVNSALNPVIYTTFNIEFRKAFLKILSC
Chain of 5-hydroxytryptamine receptor 2B (P41595 whole entry): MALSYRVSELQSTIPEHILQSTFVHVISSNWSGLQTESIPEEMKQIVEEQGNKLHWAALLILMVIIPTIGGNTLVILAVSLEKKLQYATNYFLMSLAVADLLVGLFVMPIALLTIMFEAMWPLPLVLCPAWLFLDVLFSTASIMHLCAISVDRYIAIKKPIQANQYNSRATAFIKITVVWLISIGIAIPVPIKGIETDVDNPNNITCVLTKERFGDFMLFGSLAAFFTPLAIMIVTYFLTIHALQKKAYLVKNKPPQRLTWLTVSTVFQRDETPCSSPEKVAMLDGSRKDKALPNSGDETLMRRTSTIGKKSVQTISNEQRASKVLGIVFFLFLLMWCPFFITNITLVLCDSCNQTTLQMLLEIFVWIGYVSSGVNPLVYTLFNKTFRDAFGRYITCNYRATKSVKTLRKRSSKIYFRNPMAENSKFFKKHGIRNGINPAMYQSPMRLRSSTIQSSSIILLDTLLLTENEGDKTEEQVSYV

Take `CCCN(CCCCNC(=O)c1ccc(-c2ccccn2)cc1)C[C@H]1C[C@@H]1c1cc(F)ccc1OC.Cl`: the Ki in [1] was 50.1 nM; in [2], 851 nM; in series [4] it was > 5000 nM; in [6], 1230 nM; in [7] it was 1070 nM. The Activity result in series [3] is given as “Not Active”; in series [8], “Active”. Moreover, the IC50 in series [5] was 860 nM.

On to `CCCN(CCCCNC(=O)c1ccc2ccccc2c1)CC1CC1c1cc(F)ccc1OC` (stereo unspecified), for which the Ki is 14.5 nM in [9]; 63.1 nM in series [1]; 844 nM in [2]; 2200 nM in series [4]; 1080 nM in [6]; 967 nM in series [7].

Turning to `CCCN(CCCSc1nnc(-c2ccccc2)n1C)CC1CC1c1cc(Cl)ccc1OC` (stereo unspecified), the Ki is 36.7 nM in series [9]; 535 nM in series [1]; 130 nM in series [2]; > 5000 nM in [4]; 233 nM in series [6]; 1920 nM in [7].

Take `CCCN(CCCSc1nnc(-c2ccccc2)n1C)CC1CC1c1cc(F)ccc1OC` (stereo unspecified): the Ki is 87.1 nM in [9]; 412 nM in series [1]; 85.8 nM in series [2]; > 5000 nM in series [4]; 1160 nM in series [6]; 1670 nM in series [7].

For `CCN(CCCCNC(=O)c1cc2ccccc2[nH]1)CC1CC1c1cc(F)ccc1OC` (stereo unspecified), the Ki in series [9] was 23.4 nM; in series [1], 49 nM; in series [2] it was 220 nM; in [4], > 5000 nM; in [6], 380 nM; in series [7], 1080 nM.

Consider `CCCN(CCCCNC(=O)c1cc2ccccc2[nH]1)CC1CC1c1ccc(C(F)(F)F)cc1` (stereo unspecified), for which the Ki was 33.1 nM in series [9]; 1310 nM in series [1]; 2070 nM in [2]; 8190 nM in series [4]; > 5000 nM in [6]; 1280 nM in [7].

For `CCCN(CCCCNC(=O)c1ccc(-c2ccccn2)cc1)CC1CC1c1ccc(C(F)(F)F)cc1` (stereo unspecified), the Ki in [9] is 23.4 nM; in series [1], 2360 nM; in [2], 2170 nM; in [4], 7700 nM; in series [6] it was > 5000 nM; in series [7], 1420 nM.

Turning to `COc1ccc(F)cc1C1CC1CN(CCCSc1nnc(-c2ccccc2)n1C)CC1CC1` (stereo unspecified), the inhibition constant (Ki) in series [9] is 64.6 nM; in series [1], 126 nM; in series [2] it was 292 nM; in series [4], 1200 nM; in series [6] it was > 5000 nM; in series [7] it was 1080 nM.

For the compound `CCN(CCCCNC(=O)c1ccc2ccccc2c1)CC1CC1c1cc(F)ccc1OC` (stereo unspecified), the Ki in series [9] is 15 nM; in series [1], 57.5 nM; in [2], 385 nM; in [4], 1720 nM; in series [6], 407 nM; in series [7] it was 986 nM.

With `CCCN(CCCCNC(=O)c1ccc(-c2ccccn2)cc1)CC1CC1c1cccc(F)c1` (stereo unspecified), the Ki in series [9] was 45.4 nM; in series [1], 1340 nM; in [2], 2220 nM; in series [4] it was > 5000 nM; in series [6] it was > 5000 nM; in series [7], 2910 nM.

As to `CCCN(CCCCNC(=O)c1ccc(-c2ccccn2)cc1)CC1CC1c1cc(Cl)ccc1OC` (stereo unspecified), the Ki was 39.4 nM in series [9]; 136 nM in series [1]; 1830 nM in series [2]; > 5000 nM in series [4]; 2100 nM in [6]; > 5000 nM in [7].

Consider `CCCN(CCCCNC(=O)c1ccc(-c2ccccn2)cc1)CC1CC1c1ccc(Cl)cc1` (stereo unspecified), for which the Ki in series [9] is 17.6 nM; in [1], 284 nM; in [2] it was 1410 nM; in series [4], 8840 nM; in series [6] it was > 5000 nM; in series [7] it was 1310 nM.

On to `CCCN(CCCCNC(=O)c1ccc2ccccc2c1)CC1CC1c1ccc(F)cc1` (stereo unspecified), for which the Ki in series [9] is 55.8 nM; in series [1], 238 nM; in series [2] it was 2170 nM; in series [4] it was > 5000 nM; in series [6], 5620 nM; in [7] it was 992 nM.

With `CCCN(CCCCNC(=O)c1cc2ccccc2[nH]1)CC1CC1c1cc(Cl)ccc1OC` (stereo unspecified), the Ki in [9] is 11.5 nM; in series [1], 85.1 nM; in [2], 575 nM; in series [4], 4230 nM; in [6], 1420 nM; in series [7] it was 818 nM.
